Measured values from paper PMC3115796 (The Journal of Cell Biology, 2011).
Entries after “also recorded” stand apart in the source; their conditions may differ. Ends that are not written are not given here.

Key:
[1] = tested on: SLAIN2 C terminus / full-length CLIP-170; assay: GST-SLAIN2 pull-down of CLIPs and full-length CLIP-170; assay type: binding
[2] = target: T1, CLIPCG1 (first CAP-Gly domain of CLIP-170) (Homo sapiens, UniProt P30622); assay: ITC of SLAIN2c with first CAP-Gly domain of CLIP-170; assay type: binding
T1 sequence (P30622 56-128): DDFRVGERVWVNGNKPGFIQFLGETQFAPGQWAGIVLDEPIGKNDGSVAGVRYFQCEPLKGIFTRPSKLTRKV

[3] = target: T2, CLIPCG2 (second CAP-Gly domain of CLIP-170) (Homo sapiens, UniProt P30622); assay: ITC of SLAIN2c with second CAP-Gly domain of CLIP-170; assay type: binding
T2 sequence (P30622 210-282): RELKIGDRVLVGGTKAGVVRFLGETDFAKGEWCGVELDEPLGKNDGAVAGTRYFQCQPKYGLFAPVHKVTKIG

[4] = target: T3, CLIPCG12 (both CAP-Gly domains of CLIP-170) (Homo sapiens, UniProt P30622); assay: ITC of SLAIN2c with double CAP-Gly construct of CLIP-170; assay type: binding
T3 sequence (P30622 48-300): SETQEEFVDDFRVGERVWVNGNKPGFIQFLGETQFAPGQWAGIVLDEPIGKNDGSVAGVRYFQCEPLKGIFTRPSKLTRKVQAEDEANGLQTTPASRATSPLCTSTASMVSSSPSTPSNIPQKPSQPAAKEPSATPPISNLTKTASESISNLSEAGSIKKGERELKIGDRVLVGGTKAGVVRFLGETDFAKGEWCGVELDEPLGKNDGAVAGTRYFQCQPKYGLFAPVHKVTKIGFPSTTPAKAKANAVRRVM

[5] = tested on: p150CG (CAP-Gly domain of dynactin large subunit p150^Glued); assay: ITC of SLAIN2c with CAP-Gly domain of p150Glued; assay type: binding, human; conditions: ITC in PBS, 25°C
SLAIN2 in 3T3 cells = assay: siRNA knockdown in mouse 3T3 cells; assay type: cell-based; conditions: siRNA 5 nM, 72 h
Method in brief: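 Mouse Swiss 3T3 cells were cultured in 45% DME, 45% Ham's F10 and 10% FCS. Cells were blocked in interphase with 2 mM thymidine, added 1 d after transfection, for 2 d.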

GFP–CLIP-115: full-length rat CLIP-115 [reference compound]
association with SLAIN2 C terminus [1]: associated with the SLAIN2 C terminus

GSMKDDSWKDGCY-OH [SLAIN2c]
Kd (in words) ([2]; ITC): micromolar range
Kd (in words) ([3]; ITC): micromolar range
Kd (in words) [4]: comparable
binding by ITC (in words) [5]: only very weak binding; also recorded: more weakly than the two CAP-Gly domains of CLIP-170

SLAIN2 siRNA#2: siRNA target sequence 5′-CUCUAUAGAUAGUGAGUUA-3′ (chemistry not given here)
depletion of SLAIN2 (SLAIN2 in 3T3 cells): efficiently deplete SLAIN2

SLAIN2c-W576A (GSMKDDSAKDGCY)
binding by ITC (in words) ([2]; ITC in PBS, 25°C): abrogates binding
binding by ITC (in words) ([3]; ITC in PBS, 25°C): abrogates binding
